# What was measured:
# [1] = Chemical stability assessed as compound remaining in DMSO after 8 hrs; format: physicochemical; conditions: read-out: Stability
# Method in brief: (§1)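 Compound held 8 h at room temperature in DMSO or in pH 7.4 buffer. Percent remaining determined by LC/MS.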
# [2] = Chemical stability assessed as compound remaining in aqueous buffer at pH 7.4 after 8 hrs; format: physicochemical; conditions: read-out: Stability; method in brief: as §1
# [3] = Aqueous solubility at pH 7.8; format: physicochemical; conditions: aqueous solution
# Method in brief: (§2)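 Thermodynamic solubility from a slurry. Sonicated 20 min at room temperature, 10 min at 50 °C, then 10 min at room temperature, and agitated at least two days at room temperature. Residual solid was checked for crystallinity by polarized light microscopy. Slurry centrifuged 15,000 rpm at 20 °C for 20 min. Supernatant assayed by HPLC and its pH measured. Values are typically means of two measurements.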
# [4] = Half life in Sprague-Dawley rat at 5 mg/kg, iv; format: ADME, organism-based; design: dose 5 mg/kg, route intravenous; conditions: in vivo
# Method in brief: (§3)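 Male Sprague–Dawley rats (n = 3) dosed iv, prodrug at a dose equivalent to 5 mg/kg of parent, compared with an equivalent iv dose of parent. Plasma profiles of both prodrug and released parent were determined, giving AUC_INF and elimination half-life.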
# [5] = AUC (0 to infinity) in Sprague-Dawley rat at 5 mg/kg, iv; format: ADME, organism-based; design: time infinity, dose 5 mg/kg, route intravenous; conditions: plasma; method in brief: as §3
# [6] = AUC (0 to infinity) in Sprague-Dawley rat at 10 mg/kg, po; format: ADME, organism-based; design: time infinity, dose 10 mg/kg, route oral; conditions: plasma
# Method in brief: (§4)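 Male Sprague–Dawley rats (n = 3) dosed orally, prodrug at a dose equivalent to 10 mg/kg of parent, compared with an equivalent oral dose of parent. Parent levels measured in plasma; AUC_INF derived from the plasma profile. Bioavailability is expressed with respect to the parent compound.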
# [7] = Oral bioavailability in Sprague-Dawley rat at 10 mg/kg; format: ADME, organism-based; conditions: in vivo; method in brief: as §4
# [8] = Permeability across MDCK cells; format: ADME, cell-based, Canis lupus familiaris; conditions: dog, read-out: permeability
# [9] = Aqueous solubility at pH 2.5; format: physicochemical; conditions: aqueous solution; method in brief: as §2
# [10] = Aqueous solubility at pH 3.5; format: physicochemical; conditions: aqueous solution; method in brief: as §2
# [11] = Aqueous solubility at pH 3.2; format: physicochemical; conditions: aqueous solution; method in brief: as §2
remaining at 8 h [1],remaining at 8 h [2],solubility [11],SMILES,also measured
0%,0%,–,CNCC(=O)OCn1cc(CCNc2ncnc3ccsc23)s/c1=N\C(=O)Nc1cccc(Cl)c1,–
100%,100%,–,O=C(/N=c1\sc(CCNc2ncnc3ccsc23)cn1COP(=O)(O)O)Nc1cccc(Cl)c1,solubility [3]: 4700 µg/mL; half-life [4]: 0.5 h; AUC(0-inf) [5]: 1910 ng·h/mL; AUC(0-inf) [6]: 2200 ng·h/mL; bioavailability [7]: 44%; Papp [8]: < 1 ×10⁻⁶ cm/s
100%,100%,–,CC(=O)OCn1cc(CCNc2ncnc3ccsc23)s/c1=N\C(=O)Nc1cccc(Cl)c1,solubility [9]: 120 µg/mL
100%,100%,–,O=C(/N=c1\sc(CCNc2ncnc3ccsc23)cn1COC(=O)CC1CCNCC1)Nc1cccc(Cl)c1,solubility [10]: 2500 µg/mL
100%,100%,280 µg/mL,CC(C)(C)C(=O)OCn1cc(CCNc2ncnc3ccsc23)s/c1=N\C(=O)Nc1cccc(Cl)c1,–
–,–,14 µg/mL,CS(=O)(=O)O.O=C(Nc1cccc(Cl)c1)Nc1ncc(CCNc2ncnc3ccsc23)s1 [SNS-314 MESYLATE],half-life [4]: 2.1 h; AUC(0-inf) [5]: 2090 ng·h/mL; AUC(0-inf) [6]: 3650 ng·h/mL; bioavailability [7]: 72%
–,–,170 µg/mL,CC(C)C(=O)OCn1cc(CCNc2ncnc3ccsc23)s/c1=N\C(=O)Nc1cccc(Cl)c1,–
84%,52%,–,O=C(/N=c1\sc(CCNc2ncnc3ccsc23)cn1COC(=O)C1CCNCC1)Nc1cccc(Cl)c1,–
